Tests used:
KiSS-1 receptor [1] = molecular target: T1, KiSS-1 receptor (Homo sapiens, UniProt Q969F8); assay: Displacement of [125I]metastin(40-54) from human GPR54 receptor expressed in CHO cells after 60 mins by scintillation counting; format: cell-based
Summary of the method: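 Membranes came from CHO h175-KB34 cells stably expressing human GPR54, harvested at ≤50% confluency, homogenized with protease inhibitors, pelleted and stored at −80 °C. Binding used 135 pM 125I-metastin(40-54) in pH 7.4 Tris/Mg acetate/EGTA buffer with 1 mg/ml BSA, 60 min at 25 °C. Samples were filtered on 0.3% PEI-treated GF/C plates, washed three times, and filter radioactivity was counted.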

KiSS-1 receptor [2] = molecular target: T1, KiSS-1 receptor; settings: CHO, 10 uM
KiSS-1 receptor [3] = molecular target: T1, KiSS-1 receptor; assay: Antagonist activity at human GPR54 receptor expressed in CHO cells assessed as inhibition of metastin(40-54)-induced intracellular calcium mobilization by FLIPR assay; format: functional, cell-based
Summary of the method: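 Human GPR54 cell lines h175-KB33 and h175-16 were plated at 30,000 cells/well and cultured overnight. They were loaded 60 min at 37 °C with Fluo-3AM, 1.25 mM probenecid and 0.04% Pluronic F-127 in pH 7.4 Hepes salt buffer with 0.1% BSA, then washed. Ca2+ was read by FLIPR. Agonist was metastin(40-54) at 30 nM (h175-KB33) or 100 pM (h175-16).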

T1 sequence (Q969F8 whole entry): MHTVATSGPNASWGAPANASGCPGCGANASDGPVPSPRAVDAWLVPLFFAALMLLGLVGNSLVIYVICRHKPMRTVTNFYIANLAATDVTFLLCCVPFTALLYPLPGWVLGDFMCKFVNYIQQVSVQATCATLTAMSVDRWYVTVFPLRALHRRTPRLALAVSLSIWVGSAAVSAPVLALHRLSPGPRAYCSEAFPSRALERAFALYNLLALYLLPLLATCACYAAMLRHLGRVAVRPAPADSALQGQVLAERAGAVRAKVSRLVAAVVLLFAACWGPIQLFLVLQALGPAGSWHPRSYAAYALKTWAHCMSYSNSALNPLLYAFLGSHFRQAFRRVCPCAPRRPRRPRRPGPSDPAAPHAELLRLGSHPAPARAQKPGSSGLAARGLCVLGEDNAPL

IC50 (KiSS-1 receptor [1]) [nM] | inhibition (KiSS-1 receptor [2]) [%] | IC50 (KiSS-1 receptor [3]) [nM] | Compound
1500 | 58 |  | N#Cc1c(-c2cccc(CO)c2)cc(-c2ccccc2O)nc1NC(=O)c1cccs1
34 |  | 1400 | N#Cc1c(-c2cccc(NC(=O)CCCN)c2)cc(-c2ccccc2O)nc1NC(=O)c1cccs1
31 |  |  | COc1ccc(C(=O)Nc2nc(-c3ccccc3O)cc(-c3cccc(C(=O)NCCN)c3)c2C#N)cc1
120 |  |  | N#Cc1c(-c2ccc(C(=O)NCCN)cc2)cc(-c2ccccc2O)nc1NC(=O)c1cccs1
51 |  | 2800 | N#Cc1c(-c2cccc(NC(=O)CN)c2)cc(-c2ccccc2O)nc1NC(=O)c1cccs1
9900 |  |  | N#Cc1c(-c2cccc(C(=O)O)c2)cc(-c2ccccc2O)nc1NC(=O)c1cccs1
2100 |  |  | N#Cc1c(-c2cccc(N)c2)cc(-c2ccccc2O)nc1NC(=O)c1cccs1
45 |  | 5100 | N#Cc1c(-c2cccc(C(=O)NCCN)c2)cc(-c2ccccc2O)nc1NC(=O)c1cccs1
33000 |  |  | N#Cc1c(-c2ccccc2C(=O)NCCN)cc(-c2ccccc2O)nc1NC(=O)c1cccs1
14 |  |  | N#Cc1c(-c2cccc(C(=O)NCCN)c2)cc(-c2ccccc2O)nc1NC(=O)c1ccco1
570 |  |  | N#Cc1c(-c2cccc(CN)c2)cc(-c2ccccc2O)nc1NC(=O)c1cccs1
45 |  |  | COc1ccccc1C(=O)Nc1nc(-c2ccccc2O)cc(-c2cccc(C(=O)NCCN)c2)c1C#N
21 |  | 1100 | N#Cc1c(-c2cccc(NC(=O)CCN)c2)cc(-c2ccccc2O)nc1NC(=O)c1cccs1
9.8 |  | 4100 | N#Cc1c(-c2cccc(NC(=O)CCN)c2)cc(-c2ccc(Cl)cc2O)nc1NC(=O)c1cccs1

Further lines, the compound ahead of its results:

Compound | IC50 (KiSS-1 receptor [1]) [nM] | inhibition (KiSS-1 receptor [2]) [%] | IC50 (KiSS-1 receptor [3]) [nM]
Cc1c(-c2ccccc2O)nc(NC(=O)c2ccco2)c(C#N)c1-c1cccc(NC(=O)CCN)c1 | 1200 |  | 
N#Cc1c(-c2cccc(NC(=O)CCN)c2)cc(-c2ccc(F)cc2O)nc1NC(=O)c1ccco1 | 3.7 |  | 460
N#Cc1c(-c2cccc(NC(=O)CCN)c2)cc(-c2cc(Cl)ccc2O)nc1NC(=O)c1cccs1 | 490 |  | 
CC(C)(CN)CNC(=O)c1cccc(-c2cc(-c3ccc(F)cc3O)nc(NC(=O)c3ccco3)c2C#N)c1 | 11 |  | 2500
COc1ccc(-c2cc(-c3cccc(NC(=O)CCN)c3)c(C#N)c(NC(=O)c3ccccc3)n2)c(O)c1 | 120 |  | 
COc1ccccc1-c1cc(-c2cccc(N)c2)c(C#N)c(NC(=O)c2cccs2)n1 | > 30000 |  | 
COc1ccc(C(=O)Nc2nc(-c3ccccc3O)cc(-c3cccc(C(=O)NC(C)(C)CN)c3)c2C#N)cc1 | 32 |  | 
N#Cc1c(-c2cccc(NC(=O)CCN)c2)cc(-c2ccc(Br)cc2O)nc1NC(=O)c1cccs1 | 19 |  | 6300
N#Cc1c(-c2cccc(NC(=O)CCN)c2)cc(-c2ccc(F)cc2O)nc1NC(=O)c1cccs1 | 7.4 |  | 3600
N#Cc1c(-c2cccc(NC(=O)CCN)c2)cc(-c2ccccc2O)nc1NC(=O)c1ccccc1 | 51 |  | 24000
COc1ccc(O)c(-c2cc(-c3cccc(NC(=O)CCN)c3)c(C#N)c(NC(=O)c3cccs3)n2)c1 | 480 |  | 
COc1ccccc1C(=O)Nc1nc(-c2ccccc2O)cc(-c2cccc(C(=O)NC(C)(C)CN)c2)c1C#N | 32 |  | 
N#Cc1c(-c2cccc(C(=O)NCCN)c2)cc(-c2ccc(F)cc2O)nc1NC(=O)c1ccco1 | 8 |  | 660
N#Cc1c(-c2cccc(NC(=O)CCN)c2)cc(-c2ccccc2N)nc1NC(=O)c1ccccc1 | 890 |  | 
CC(C)(CN)NC(=O)c1cccc(-c2cc(-c3ccccc3O)nc(NC(=O)c3ccco3)c2C#N)c1 | 15 |  | 
Cc1ccc(-c2cc(-c3cccc(NC(=O)CCN)c3)c(C#N)c(NC(=O)c3cccs3)n2)c(O)c1 | 12 |  | 910

Source: ChEMBL document CHEMBL1165928, “Synthesis and structure-activity relationships of 2-acylamino-4,6-diphenylpyridine derivatives as novel antagonists of GPR54” (Bioorg Med Chem, 2010)
